Results from different studies.
Protocols differ between the studies behind these lines.
CDK3 with cyclin E: Cyclin-dependent kinase 3, with cyclin E (CDK3, Homo sapiens, UniProt Q00526)
CDK3: Cyclin-dependent kinase 3 (CDK3, Homo sapiens, UniProt Q00526)

COc1ccc2oc(-c3ccc4nc(N)oc4c3)c/c(=N\c3ccccc3NC(=O)CCN)c2c1 gave a remaining binding of 108% (CDK3 with cyclin E; binding; 1 µM).
For CCCCC(=O)Nc1ccc(-c2ccc3ncn(CCC)c(=O)c3c2)cn1, the remaining binding was 93% (CDK3; binding; competition with immobilised ligand; 0.5 µM).
For CN1CCN(C(=O)c2ccc(NC(=O)Nc3ccc(N(C)c4ccnc(Nc5ccc(CS(C)(=O)=O)cc5)n4)cc3)cc2)CC1, the remaining binding was 100% (CDK3; binding; competition with immobilised ligand; 1 µM).
The remaining binding of N#Cc1ccc(NC(=O)Nc2ccccc2)cc1 is reported as 98% (CDK3; cell-free assay; competition with immobilised ligand; 25 µM).
Cc1ccc(NC(=O)c2ccnc(C(F)(F)F)c2)cc1-c1cc(OCCO)nc(N2CCOCC2)c1 has a remaining binding of 89% (CDK3; binding; competition with immobilised ligand; 1 µM).
For CC#CC(=O)N1CCC[C@H]1c1nc(-c2ccc(C(=O)Nc3ccccn3)cc2)c2c(N)nccn12, the inhibition was 8% (CDK3; enzyme activity; inhibitor; 1 µM).
CC(C)S(=O)(=O)c1ccc2nccc(Nc3ccc4sc(C5CCCC5)nc4c3)c2c1 has an activity vs control of 96.5% (CDK3 with cyclin E; enzyme activity; inhibitor; 1 µM).
C[C@]1(O)CCCN(c2nc(Nc3ccc(S(=O)(=O)N[C@H]4CC[C@H](CN5CCN(c6ccc(C7CCC(=O)NC7=O)cc6F)CC5)CC4)cc3F)ncc2C(F)(F)F)C1 (some centres unmarked) gave a remaining binding of 74% (CDK3; binding; competition with immobilised ligand; 1 µM).
The inhibition of C=CC(=O)N1CCC([C@@H]2CCNc3c(C(N)=O)c(-c4ccc(Oc5ccccc5)cc4)nn32)CC1 is reported as 8% (CDK3; enzyme activity; inhibitor; 1 µM).
For C[C@]1(O)CCCN(c2nc(Nc3ccc(S(=O)(=O)N[C@H]4CC[C@H](CN5CCN(c6ccc(C7CCC(=O)NC7=O)cc6F)CC5)CC4)cc3Cl)ncc2C(F)(F)F)C1 (some centres unmarked), the remaining binding was 69% (CDK3; binding; competition with immobilised ligand; 1 µM).
C1=C/COCc2cc(ccc2OCCN2CCCC2)Nc2nccc(n2)-c2cccc(c2)COC/1 has a remaining signal of 100% (CDK3; cell-free assay; 0.1 µM).
